According to ChEMBL document CHEMBL3407438, “Discovery of potent, orally bioavailable, small-molecule inhibitors of WNT signaling from a cell-based pathway screen” (J Med Chem, 2015):
pIC50: −log10 of the molar value.

Tests used:
[1] = Drug metabolism in human liver microsome at 10 uM after 30 mins by LC-MS analysis; format: ADME; conditions: liver microsomes, read-out: Drug metabolism
[2] = cells; format: cell-based; conditions: Homo sapiens, 7dF3
[3] = target: Cytochrome P450 2C9 (Homo sapiens, UniProt P11712); experiment: Inhibition of CYP2C9 (unknown origin); format: ADME
[4] = target: T1, Poly [ADP-ribose] polymerase tankyrase-2 (Homo sapiens, UniProt Q9H2K2); experiment: Inhibition of GST-tagged TNKS2 (873 to 1166 aa) (unknown origin) after 90 mins by HTRF assay
T1 sequence (Q9H2K2 whole entry): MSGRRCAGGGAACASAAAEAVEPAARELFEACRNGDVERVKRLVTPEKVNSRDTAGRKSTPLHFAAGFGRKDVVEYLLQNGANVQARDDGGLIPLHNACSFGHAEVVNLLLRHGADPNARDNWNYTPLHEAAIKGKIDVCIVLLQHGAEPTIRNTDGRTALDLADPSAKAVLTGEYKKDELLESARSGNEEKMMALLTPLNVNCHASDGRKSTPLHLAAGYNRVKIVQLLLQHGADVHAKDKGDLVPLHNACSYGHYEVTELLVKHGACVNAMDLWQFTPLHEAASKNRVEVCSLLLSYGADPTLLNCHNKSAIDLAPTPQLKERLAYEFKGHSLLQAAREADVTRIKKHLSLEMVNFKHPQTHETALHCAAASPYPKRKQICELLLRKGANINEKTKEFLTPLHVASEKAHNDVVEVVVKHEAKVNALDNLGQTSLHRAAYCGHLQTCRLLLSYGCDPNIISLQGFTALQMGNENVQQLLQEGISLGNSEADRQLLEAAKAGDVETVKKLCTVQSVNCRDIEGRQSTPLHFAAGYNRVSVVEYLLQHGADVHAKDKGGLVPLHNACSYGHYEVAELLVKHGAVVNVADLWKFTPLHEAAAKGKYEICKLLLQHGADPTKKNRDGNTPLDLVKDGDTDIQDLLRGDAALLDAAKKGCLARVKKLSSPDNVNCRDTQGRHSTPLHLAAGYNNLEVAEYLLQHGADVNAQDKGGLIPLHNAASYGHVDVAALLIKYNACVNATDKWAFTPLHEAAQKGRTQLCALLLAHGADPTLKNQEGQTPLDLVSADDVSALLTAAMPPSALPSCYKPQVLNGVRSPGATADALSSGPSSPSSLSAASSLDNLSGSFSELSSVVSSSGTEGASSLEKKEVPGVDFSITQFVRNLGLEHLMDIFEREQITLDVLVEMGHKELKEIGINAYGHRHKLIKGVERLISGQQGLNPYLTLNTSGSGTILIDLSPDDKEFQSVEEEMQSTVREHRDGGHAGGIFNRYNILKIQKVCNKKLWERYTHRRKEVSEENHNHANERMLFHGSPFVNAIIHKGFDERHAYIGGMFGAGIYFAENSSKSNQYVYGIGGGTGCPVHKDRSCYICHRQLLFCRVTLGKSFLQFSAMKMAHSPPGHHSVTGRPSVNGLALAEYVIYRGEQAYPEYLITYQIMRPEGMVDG

[5] = Kinetic solubility of the compound in phosphate buffer at pH 7.4; format: physicochemical
[6] = Apparent permeability in human Caco2 cells after 2 hrs by LC-MS/MS analysis; format: ADME, cell-based, Caco-2; conditions: caco-2, 2 h
[7] = target: T2, Poly [ADP-ribose] polymerase tankyrase-1 (Homo sapiens, UniProt O95271); experiment: Inhibition of GST-tagged TNKS1 (1023 to 1327 aa) (unknown origin) after 90 mins by HTRF assay
T2 sequence (O95271 whole entry): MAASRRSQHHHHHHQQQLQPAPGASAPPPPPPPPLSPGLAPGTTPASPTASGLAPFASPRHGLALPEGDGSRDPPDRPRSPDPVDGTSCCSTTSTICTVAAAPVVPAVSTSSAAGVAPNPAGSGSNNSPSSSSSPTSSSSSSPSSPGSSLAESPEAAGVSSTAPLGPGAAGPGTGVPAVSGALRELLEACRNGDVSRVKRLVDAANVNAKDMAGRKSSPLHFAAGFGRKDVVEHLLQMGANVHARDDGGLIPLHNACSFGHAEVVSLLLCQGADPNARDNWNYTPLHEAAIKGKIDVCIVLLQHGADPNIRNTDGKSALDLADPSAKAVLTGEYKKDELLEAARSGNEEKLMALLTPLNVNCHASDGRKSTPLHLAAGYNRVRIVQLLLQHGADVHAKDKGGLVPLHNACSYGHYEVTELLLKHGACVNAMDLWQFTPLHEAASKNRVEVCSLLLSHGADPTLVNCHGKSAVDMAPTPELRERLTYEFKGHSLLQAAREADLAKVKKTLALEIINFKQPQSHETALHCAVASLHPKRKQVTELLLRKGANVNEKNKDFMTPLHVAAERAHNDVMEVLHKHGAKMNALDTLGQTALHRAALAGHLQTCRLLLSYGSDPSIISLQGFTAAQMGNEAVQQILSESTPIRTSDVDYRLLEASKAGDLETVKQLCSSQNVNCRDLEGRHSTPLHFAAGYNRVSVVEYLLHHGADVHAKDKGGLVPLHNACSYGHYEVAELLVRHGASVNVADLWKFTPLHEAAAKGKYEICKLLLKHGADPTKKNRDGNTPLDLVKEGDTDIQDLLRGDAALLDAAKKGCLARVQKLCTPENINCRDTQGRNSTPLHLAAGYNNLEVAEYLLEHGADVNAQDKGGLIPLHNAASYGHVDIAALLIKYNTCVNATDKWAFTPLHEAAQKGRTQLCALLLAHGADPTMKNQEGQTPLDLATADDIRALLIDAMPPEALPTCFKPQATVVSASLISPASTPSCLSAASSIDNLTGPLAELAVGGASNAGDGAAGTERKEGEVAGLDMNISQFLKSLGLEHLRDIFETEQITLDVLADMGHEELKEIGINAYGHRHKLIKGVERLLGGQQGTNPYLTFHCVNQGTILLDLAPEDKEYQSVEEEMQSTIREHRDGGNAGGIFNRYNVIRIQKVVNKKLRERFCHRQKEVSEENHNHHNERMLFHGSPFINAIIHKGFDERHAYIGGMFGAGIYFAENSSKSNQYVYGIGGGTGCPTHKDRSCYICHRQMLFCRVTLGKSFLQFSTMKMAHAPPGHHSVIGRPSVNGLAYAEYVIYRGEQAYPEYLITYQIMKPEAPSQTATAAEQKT

[8] = Tmax in NMRI mouse at 0.5 mg/kg, po; format: ADME, organism-based; design: dose 0.5 mg/kg, route oral; conditions: in vivo
Summary of the method: (§1)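 Female NMRI mice (n = 5) given a single iv bolus (0.2 mg/kg per compound) or oral gavage (0.5 mg/kg per compound) as a cassette, in DMSO/PEG 200/water. Serial retro-orbital blood was drawn under isoflurane from 3 animals per route at 0.1 (iv), 0.25 (po), 0.5, 1, 2, 4 and 6 h. Plasma was quantified by LC–MS/MS.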

[9] = Volume of distribution at steady state in NMRI mouse at 0.2 mg/kg, iv; format: ADME, organism-based; design: dose 0.2 mg/kg, route intravenous; conditions: in vivo, read-out: Vdss; summary of the method: as §1
[10] = target: Cytochrome P450 3A4 (Homo sapiens, UniProt P08684); experiment: Inhibition of CYP3A4 (unknown origin); format: ADME
[11] = Tmax in NMRI mouse at 0.2 mg/kg, iv; format: ADME, organism-based; design: dose 0.2 mg/kg, route intravenous; conditions: in vivo; summary of the method: as §1
[12] = AUC in NMRI mouse at 0.2 mg/kg, iv; format: ADME, organism-based; design: dose 0.2 mg/kg, route intravenous; conditions: plasma; summary of the method: as §1
[13] = Half life in NMRI mouse at 0.2 mg/kg, iv; format: ADME, organism-based; design: dose 0.2 mg/kg, route intravenous; conditions: in vivo; summary of the method: as §1
[14] = Drug metabolism in mouse liver microsome at 10 uM after 30 mins by LC-MS analysis; format: ADME; conditions: liver microsomes, read-out: Drug metabolism
[15] = AUC in NMRI mouse at 0.5 mg/kg, po; format: ADME, organism-based; design: dose 0.5 mg/kg, route oral; conditions: plasma; summary of the method: as §1
[16] = Thermodynamic aqueous solubility of the compound in phosphate buffer at pH 7.4; format: physicochemical
Summary of the method: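 Kinetic and thermodynamic aqueous solubilities were measured in phosphate buffer at pH 7.4.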

[17] = Oral bioavailability in NMRI mouse at 0.5 mg/kg; format: ADME, organism-based; conditions: in vivo
[18] = Clearance in NMRI mouse at 0.2 mg/kg, iv; format: ADME, organism-based; design: dose 0.2 mg/kg, route intravenous; conditions: in vivo; summary of the method: as §1

Sequence of Cytochrome P450 3A4 (P08684 whole entry): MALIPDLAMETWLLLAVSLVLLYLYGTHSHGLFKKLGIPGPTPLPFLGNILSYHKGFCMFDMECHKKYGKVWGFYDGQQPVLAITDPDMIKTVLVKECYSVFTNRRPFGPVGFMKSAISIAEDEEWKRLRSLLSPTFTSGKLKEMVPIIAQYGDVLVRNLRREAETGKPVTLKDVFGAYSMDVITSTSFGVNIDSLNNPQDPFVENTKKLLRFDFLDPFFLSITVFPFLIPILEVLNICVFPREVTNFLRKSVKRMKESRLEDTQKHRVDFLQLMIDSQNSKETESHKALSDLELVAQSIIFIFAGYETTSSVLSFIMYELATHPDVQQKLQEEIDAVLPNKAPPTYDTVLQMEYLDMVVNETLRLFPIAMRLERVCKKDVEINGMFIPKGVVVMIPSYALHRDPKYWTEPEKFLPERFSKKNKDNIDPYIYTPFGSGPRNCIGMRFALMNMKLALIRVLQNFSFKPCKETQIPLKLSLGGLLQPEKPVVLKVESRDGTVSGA
Sequence of Cytochrome P450 2C9 (P11712 whole entry, the tested form may be a part): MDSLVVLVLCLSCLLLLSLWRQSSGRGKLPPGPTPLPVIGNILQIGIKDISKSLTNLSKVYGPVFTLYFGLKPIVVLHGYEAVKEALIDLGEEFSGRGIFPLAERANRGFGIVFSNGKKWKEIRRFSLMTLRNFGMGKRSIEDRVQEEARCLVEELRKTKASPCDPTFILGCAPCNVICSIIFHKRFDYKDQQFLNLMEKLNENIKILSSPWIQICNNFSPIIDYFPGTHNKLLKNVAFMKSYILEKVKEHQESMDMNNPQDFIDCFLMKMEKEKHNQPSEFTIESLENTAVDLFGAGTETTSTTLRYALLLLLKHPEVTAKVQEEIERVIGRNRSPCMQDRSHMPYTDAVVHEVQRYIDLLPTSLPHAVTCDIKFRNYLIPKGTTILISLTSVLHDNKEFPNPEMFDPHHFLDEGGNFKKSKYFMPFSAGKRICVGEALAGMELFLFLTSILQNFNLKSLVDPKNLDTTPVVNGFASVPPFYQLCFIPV

With O=C1NCCC12CCN(c1c(Cl)cncc1-c1ccc(N3CCOCC3)cc1)CC2 the metabolised at 0.5 h, 10 µM [1] was 20%, the pIC50 [2] was 7.52 and the pIC50 [3] was 5.54. For the same compound, the pIC50 [4] was 4.80, the Kinetic_solubility [5] was 164 µM and the Papp [6] was 37 ×10⁻⁶ cm/s. For the same compound, the pIC50 [7] was 4.72, the Tmax [8] was 15 min and the Vd [9] was 1.44 L/kg. For the same compound, the pIC50 [10] was 5.68, the Tmax [11] was 6 min and the AUC [12] was 50.8 ng·h/mL. It also gave a half-life [13] of 18.6 min, a metabolised at 0.5 h, 10 µM [14] of 29% and an AUC [15] of 7.4 ng·h/mL. The Therm_solubility [16] was 17 µg/mL, the bioavailability [17] was 6% and the clearance [18] was 65 mL/min/kg.
